Measured values published in PMC4369925 (Current molecular medicine, 2014).
pIC50: −log10 of the molar value. Residues, ends and D or L forms follow the SMILES beside them.

What was measured:
[1] = target: T1, rPRCP1 (Homo sapiens, UniProt P42785); experiment: Peptide inhibition of rPRCP1 hydrolysis of APpNA; assay type: biochemical
T1 sequence (P42785 46-496): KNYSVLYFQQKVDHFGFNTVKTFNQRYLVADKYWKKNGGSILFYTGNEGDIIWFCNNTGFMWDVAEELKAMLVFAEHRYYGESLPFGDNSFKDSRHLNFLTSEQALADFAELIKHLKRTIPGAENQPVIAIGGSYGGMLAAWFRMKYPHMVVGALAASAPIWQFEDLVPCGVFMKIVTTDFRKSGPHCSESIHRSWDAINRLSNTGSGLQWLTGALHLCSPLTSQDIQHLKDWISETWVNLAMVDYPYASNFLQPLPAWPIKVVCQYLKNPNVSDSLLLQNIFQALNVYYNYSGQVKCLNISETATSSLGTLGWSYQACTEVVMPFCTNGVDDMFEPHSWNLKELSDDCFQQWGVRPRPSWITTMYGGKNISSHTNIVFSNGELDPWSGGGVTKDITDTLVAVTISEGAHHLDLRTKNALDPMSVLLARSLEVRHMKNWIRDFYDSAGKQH
Summary of the method: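 Recombinant PRCP1 hydrolysis of APpNA was measured at 37°C with sub-saturating substrate relative to Km. The initial hydrolysis rate was read at 405 nm in triplicate. Percent inhibition = [1 − (sample − blank)/(total − blank)] × 100, and IC50 and inhibition type were derived from it.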

[2] = system: plasma kallikrein; experiment: Autoactivation of human plasma PK with rPKs, fluid-phase assay; assay type: biochemical; conditions: 1 h
Summary of the method: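 Recombinant PK was expressed in stably transfected HEK cells in serum-free conditioned medium, purified by S-Sepharose cation exchange (pH 5.2, NaCl gradient) and dialysed into TBS pH 7.4. Plasma PK and rPKs, 25 nM each, were incubated in triplicate for 1 h at 37°C. […], kallikrein was assayed with or without a kallikrein inhibitor using 0.5 mM S2302 for 1 h at 37°C, read at 405 nm.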

[3] = target: T1, rPRCP1; experiment: Hydrolysis of X-Pro-pNA chromogenic substrates by rPRCP1; assay type: biochemical; conditions: for ratio of Km to the Km of GPpNA: rPRCP1, X-Pro-pNA, 37°C 1 h, 405 nm, ratio <1 more selective than GPpNA
Summary of the method: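 Recombinant PRCP1 was expressed in Schneider 2 cells. Increasing concentrations of X-Pro-pNA substrates were incubated with it in HEPES-carbonated buffer (pH 7.1, 2 mM CaCl2, 1 mM MgCl2, 0.1% gelatin) at 37°C for 1 h in the dark; two substrates needed 24 h. pNA release was read at 405 nm. Runs were in duplicate, at least 3 times, and data were fit to Michaelis–Menten.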

[4] = system: rPRCP activation of PK; experiment: rPRCP activation of PK bound to HK on microtiter plate; assay type: biochemical, human; conditions: rPRCP 3 μg, HK-coated plate, 1 h
Summary of the method: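 Plasma PK, wild-type rPK or mutant rPKs (25 nM) were added to HK-coated microtiter wells with or without recombinant PRCP in HEPES-carbonate buffer pH 7.1 for 1 h at 37°C. Some wells also received a peptide blocking PK–HK binding (0.1 mM). S2302 (0.5 mM) was then added for 1 h at 37°C and read at 405 nm; three experiments.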

[5] = system: PRCP1-dependent PK activation on HPAEC; experiment: PRCP1-dependent PK activation; assay type: cell-based, human; conditions: 25 nM rPK + 25 nM HK on HPAEC

CSCC[C@H](NC(=O)[C@H](CCC(N)=O)NC(=O)[C@H](C)NC(=O)[C@H](CCCCN)NC(=O)CNC(=O)[C@@H](N)CC(=O)O)C(=O)N[C@@H](CCC(N)=O)C(=O)N[C@@H](CO)C(=O)N1CCC[C@H]1C(=O)N[C@@H](C)C(=O)O [DGK10] (H-DGKAQMQSPA-OH)
pIC50 [1]: 3.22

Cc1cc(Oc2nc(Oc3cccc(C(=N)N)c3)c(F)c(NC(C)CCc3ccccc3)c2F)c(C(=O)O)cc1N(C)C (centres unmarked) [PF048, reference compound]
block of autoactivation of PK (in words) ([2]; 100 nM inhibitor, plasma PK 25 nM + rPK mutants 25 nM): block

Ala-Pro-paranitroanilide [APpNA, reference compound]
ratio of Km to the Km of GPpNA [3]: 0.4

Ser-Pro-paranitroanilide [SPpNA]
product turnover (kcat) compared with APpNA and GPpNA ([3]; rPRCP1, Michaelis-Menten fit): not significantly different | ratio of Km to the Km of GPpNA [3]: 0.23 | catalytic efficiency (kcat/Km), times higher than GPpNA ([3]; rPRCP hydrolysis): 6-7 times | catalytic efficiency (kcat/Km), fold higher than APpNA ([3]; rPRCP hydrolysis, printed as 'at least'): 2-3 fold

rPK^P637A: recombinant PK, C-terminal Pro-Ala replaced by Ala-Ala
autoactivation of plasma PK (in words) ([2]; plasma PK 25 nM + rPK 25 nM, S2302): lower threshold for autoactivation | activability by rPRCP (in words) ([4]; 25 nM rPK): significantly more activable by rPRCP than wild type rPK

wild type rPK: recombinant wild type human prekallikrein
degree of activation by rPRCP relative to wild type plasma PK ([4]; 25 nM PK): about 66% | activation to plasma kallikrein on HPAEC (in words) [5]: less than half
